Each structure is given as a SMILES string. Activity calls are given as the source filed them. The calls are words filed in the database; no cut-off is given here.

Results on nine molecules are retold here after ChEMBL document CHEMBL1932995, “Synthesis of 5-aryl-1,4-benzodiazepine derivatives attached in resorcinaren-PAMAM dendrimers and their anti-cancer activity” (Bioorg Med Chem, 2012).

One assay relates to U-251. Briefly: Growth inhibition of human U251 cells at 50 uM after 48 hrs by SRB assay. In kind it is functional. Conditions: for inhibition of growth at 50 µM: U-251, 48 h, read-out: GI. In outline: (§1)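 Cell lines obtained from NCI, grown in RPMI-1640 with 10% fetal bovine serum, 2 mM glutamine, penicillin G, streptomycin, amphotericin B and 1% non-essential amino acids, at 37 °C, humidified 5% CO2. Cell viability above 95% by trypan blue. Compounds tested in DMSO. Growth read by sulforhodamine B protein staining in microculture per NCI protocol, reported as % inhibition.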
For orientation: Sulforhodamine B stains cellular protein and so reports cell mass.

For the next assay, the system named is PC-3. Briefly: Growth inhibition of human PC3 cells at 50 uM after 48 hrs by SRB assay. Type of assay: functional. As to conditions: for inhibition of growth at 50 µM: PC-3, 48 h, read-out: GI. In outline: as §1
In the next assay the test system is K562. Kind of assay: Growth inhibition of human K562 cells at 50 uM after 48 hrs by SRB assay. Type of assay: functional. Conditions: for inhibition of growth at 50 µM: K562, 48 h, read-out: GI. In outline: as §1
Assay [1] deals with HCT-15. Briefly: Growth inhibition of human HCT15 cells at 50 uM after 48 hrs by SRB assay. In kind it is functional. Conditions: for inhibition of growth at 50 µM: HCT-15, 48 h, read-out: GI. Put shortly: as §1
The subject of another assay is MCF7. Briefly: Growth inhibition of human MCF7 cells at 50 uM after 48 hrs by SRB assay. In kind it is functional. Conditions: for inhibition of growth at 50 µM: MCF7, 48 h, read-out: GI. In outline: as §1
The subject of assay [2] is SK-LU-1. Kind of assay: Growth inhibition of human SKLU1 cells at 50 uM after 48 hrs by SRB assay. In kind it is functional. As to conditions: for inhibition of growth at 50 µM: SK-LU-1, 48 h, read-out: GI. Put shortly:
as §1

Assay [3] relates to HCT-15. Briefly: Anticancer activity against human HCT15 cells after 48 hrs by SRB assay. Type of assay: functional, cell-based.
The test system of assay [4] is SK-LU-1. Kind of assay: Anticancer activity against human SKLU1 cells after 48 hrs by SRB assay. In kind it is functional, cell-based.

As to `NCCNC(=O)COc1cc(OCC(=O)NCCN)c2cc1C(CCc1ccccc1)c1cc(c(OCC(=O)NCCN)cc1OCC(=O)NCCN)C(CCc1ccccc1)c1cc(c(OCC(=O)NCCN)cc1OCC(=O)NCCN)C(CCc1ccccc1)c1cc(c(OCC(=O)NCCN)cc1OCC(=O)NCCN)C2CCc1ccccc1` (configuration not stated), the inhibition of growth at 50 µM with U-251 stood at 37%; in the assay with PC-3, 29%; in the assay on K562, 35.3%; in the assay with HCT-15 [1], 34.9%; in the assay on MCF7, 33.2%; in the assay with SK-LU-1 [2] it was 30.9%.

On to `CCCCCCCCCCCC1c2cc(c(OCC(=O)NCCN(CCC(=O)NCCN)CCC(=O)NCCN)cc2OCC(=O)NCCN(CCC(=O)NCCN)CCC(=O)NCCN)C(CCCCCCCCCCC)c2cc(c(OCC(=O)NCCN(CCC(=O)NCCN)CCC(=O)NCCN)cc2OCC(=O)NCCN(CCC(=O)NCCN)CCC(=O)NCCN)C(CCCCCCCCCCC)c2cc(c(OCC(=O)NCCN(CCC(=O)NCCN)CCC(=O)NCCN)cc2OCC(=O)NCCN(CCC(=O)NCCN)CCC(=O)NCCN)C(CCCCCCCCCCC)c2cc1c(OCC(=O)NCCN(CCC(=O)NCCN)CCC(=O)NCCN)cc2OCC(=O)NCCN(CCC(=O)NCCN)CCC(=O)NCCN` (configuration not stated), for which the inhibition of growth at 50 µM in the assay on U-251 is 56.5%; with PC-3, 38.5%; with K562, 100%; in the assay with HCT-15 [1], 91.3%; in the assay on MCF7 it was 92%; with SK-LU-1 [2] it was 100%.

With `NCCNC(=O)CCN(CCNC(=O)COc1cc(OCC(=O)NCCN(CCC(=O)NCCN)CCC(=O)NCCN)c2cc1C(CCc1ccccc1)c1cc(c(OCC(=O)NCCN(CCC(=O)NCCN)CCC(=O)NCCN)cc1OCC(=O)NCCN(CCC(=O)NCCN)CCC(=O)NCCN)C(CCc1ccccc1)c1cc(c(OCC(=O)NCCN(CCC(=O)NCCN)CCC(=O)NCCN)cc1OCC(=O)NCCN(CCC(=O)NCCN)CCC(=O)NCCN)C(CCc1ccccc1)c1cc(c(OCC(=O)NCCN(CCC(=O)NCCN)CCC(=O)NCCN)cc1OCC(=O)NCCN(CCC(=O)NCCN)CCC(=O)NCCN)C2CCc1ccccc1)CCC(=O)NCCN` (configuration not stated), the “growth inhibition (GI)” value in the assay with U-251, in the assay on PC-3, in the assay on K562, in the assay on HCT-15 [1], in the assay on MCF7 and in the assay on SK-LU-1 [2] was “Active” each time. Moreover, the IC50 result in the assay on HCT-15 [3] and in the assay on SK-LU-1 [4] was “Active” throughout.

On to `Oc1cc(O)c2cc1C(CCc1ccccc1)c1cc(c(O)cc1O)C(CCc1ccccc1)c1cc(c(O)cc1O)C(CCc1ccccc1)c1cc(c(O)cc1O)C2CCc1ccccc1` (configuration not stated), for which the inhibition of growth at 50 µM in the assay with U-251 came to 47.6%; with PC-3 it was 5.4%; with K562 it was 60.8%; in the assay with HCT-15 [1], 14.7%; in the assay on MCF7, 21.5%; in the assay on SK-LU-1 [2], 14.8%.

In the case of `COC(=O)CN1C(=O)CN=C(c2ccccc2)c2cc([N+](=O)[O-])ccc21`, the inhibition of growth at 50 µM was 33.7% with U-251; 22.3% in the assay with PC-3; 30.6% in the assay with K562; 25.2% with HCT-15 [1]; 22.2% in the assay with MCF7; 27.5% in the assay on SK-LU-1 [2].

For the molecule `COC(=O)CN1C(=O)CN=C(c2ccccc2Cl)c2cc(Cl)ccc21`, the inhibition of growth at 50 µM in the assay on U-251 was determined as 18.6%; with PC-3, 12.8%; in the assay on K562, 15.9%; in the assay with HCT-15 [1] it was 12.9%; in the assay with MCF7 it was 11.8%; in the assay with SK-LU-1 [2], 12.5%. The IC50 result with HCT-15 [3] and with SK-LU-1 [4] was “Active” each time.

For the molecule `COC(=O)CN1C(=O)CN=C(c2ccccc2)c2cc(Cl)ccc21`, the inhibition of growth at 50 µM stood at 11.7% in the assay with U-251; 12.3% in the assay on PC-3; 19.7% in the assay with K562; 12% with HCT-15 [1]; 19.3% in the assay on MCF7; 13.2% in the assay with SK-LU-1 [2]. Further, the IC50 entry in the assay on HCT-15 [3] and in the assay with SK-LU-1 [4] was “Active” each time.

On to `CCCCCCCCCCCC1c2cc(c(OCC(=O)NCCN)cc2OCC(=O)NCCN)C(CCCCCCCCCCC)c2cc(c(OCC(=O)NCCN)cc2OCC(=O)NCCN)C(CCCCCCCCCCC)c2cc(c(OCC(=O)NCCN)cc2OCC(=O)NCCN)C(CCCCCCCCCCC)c2cc1c(OCC(=O)NCCN)cc2OCC(=O)NCCN` (configuration not stated), for which the inhibition of growth at 50 µM in the assay with U-251 is 18.1%; with K562 it was 11.2%; in the assay on HCT-15 [1], 31.5%; in the assay on SK-LU-1 [2], 16.2%. Further, the “growth inhibition (GI)” value in the assay on PC-3 and with MCF7 was “Active” each time. Besides, the IC50 entry with HCT-15 [3] and with SK-LU-1 [4] was “Active” throughout.

With `COC(=O)CN1C(=O)CN=C(c2ccccc2F)c2cc(Cl)ccc21`, the inhibition of growth at 50 µM with U-251 came to 20.7%; in the assay on PC-3, 22.4%; in the assay with K562, 27.2%; in the assay on HCT-15 [1] it was 26%; with MCF7, 24.5%; in the assay on SK-LU-1 [2], 19.8%.
